Experiments:
CYP2B6 = target: T1, CYP2B6 (Homo sapiens, UniProt P20813); assay: Cytochrome P450 inhibition; assay type: in vitro ADME; conditions: substrate bupropion; any pre-incubation condition
T1 sequence (P20813 1-491): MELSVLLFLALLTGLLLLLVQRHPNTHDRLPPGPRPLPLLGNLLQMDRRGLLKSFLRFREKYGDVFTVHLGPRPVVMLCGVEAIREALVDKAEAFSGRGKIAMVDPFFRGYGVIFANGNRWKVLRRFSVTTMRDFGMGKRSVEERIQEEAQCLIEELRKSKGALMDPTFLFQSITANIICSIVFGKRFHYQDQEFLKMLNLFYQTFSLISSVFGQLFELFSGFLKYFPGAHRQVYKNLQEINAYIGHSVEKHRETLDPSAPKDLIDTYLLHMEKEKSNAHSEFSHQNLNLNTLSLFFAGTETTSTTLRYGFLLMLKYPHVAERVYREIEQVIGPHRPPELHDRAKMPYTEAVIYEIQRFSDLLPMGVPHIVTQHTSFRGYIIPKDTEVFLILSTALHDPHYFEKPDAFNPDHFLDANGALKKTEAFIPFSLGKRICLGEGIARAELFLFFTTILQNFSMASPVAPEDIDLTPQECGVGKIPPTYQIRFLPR
Outline: (§1)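 Human liver microsomes (0.25 mg/mL final) were pre-incubated with the test compound at six concentrations (40 to 10 000, in water) for 30 min without or with NADPH, or with 0 min pre-incubation. Probe substrate and NADPH (1 mM) were then added (final DMSO 0.05%) and incubated 5 min at 37 °C. Isoform-specific time-dependent inhibitors served as positive controls. IC50 per condition was derived from the decrease in metabolite formation versus vehicle control.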

[1] = cited from earlier work
[2] = cited from earlier work; remark: listed apart in the source
CYP2C8 = target: T2, CYP2C8 (Homo sapiens, UniProt P10632); assay: Cytochrome P450 inhibition; assay type: in vitro ADME; conditions: substrate paclitaxel; any pre-incubation condition
T2 sequence (P10632 1-490): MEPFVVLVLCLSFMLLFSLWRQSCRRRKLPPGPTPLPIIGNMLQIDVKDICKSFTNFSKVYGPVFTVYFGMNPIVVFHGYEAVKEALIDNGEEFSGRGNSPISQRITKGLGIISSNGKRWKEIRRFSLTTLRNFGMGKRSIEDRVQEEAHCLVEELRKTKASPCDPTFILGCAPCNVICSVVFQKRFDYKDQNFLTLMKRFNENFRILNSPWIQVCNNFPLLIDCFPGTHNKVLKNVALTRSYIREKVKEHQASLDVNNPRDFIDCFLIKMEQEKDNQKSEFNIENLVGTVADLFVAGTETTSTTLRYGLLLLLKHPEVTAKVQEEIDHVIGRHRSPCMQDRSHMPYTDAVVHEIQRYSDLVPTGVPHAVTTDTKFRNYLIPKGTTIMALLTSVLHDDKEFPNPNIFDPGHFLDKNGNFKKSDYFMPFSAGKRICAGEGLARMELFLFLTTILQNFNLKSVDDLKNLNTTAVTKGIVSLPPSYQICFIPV
Outline: as §1

CYP2D6 = CYP2D6 (Homo sapiens, UniProt P10635); assay: Cytochrome P450 inhibition; assay type: in vitro ADME; conditions: substrate dextromethorphan; any pre-incubation condition
CYP2D6, sequence (P10635 whole entry): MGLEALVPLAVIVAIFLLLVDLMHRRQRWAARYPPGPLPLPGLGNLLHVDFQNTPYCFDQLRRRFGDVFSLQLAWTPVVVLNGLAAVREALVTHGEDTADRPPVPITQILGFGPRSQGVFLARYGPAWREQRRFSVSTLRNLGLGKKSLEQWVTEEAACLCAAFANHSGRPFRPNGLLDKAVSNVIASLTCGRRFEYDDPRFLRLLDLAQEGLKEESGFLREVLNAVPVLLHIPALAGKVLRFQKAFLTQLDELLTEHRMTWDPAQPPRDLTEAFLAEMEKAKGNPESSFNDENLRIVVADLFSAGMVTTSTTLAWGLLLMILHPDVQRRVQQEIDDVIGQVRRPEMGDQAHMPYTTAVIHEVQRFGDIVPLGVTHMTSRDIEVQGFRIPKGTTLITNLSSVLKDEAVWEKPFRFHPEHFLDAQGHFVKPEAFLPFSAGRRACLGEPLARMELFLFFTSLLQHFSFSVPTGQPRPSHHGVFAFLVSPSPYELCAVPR
Outline: as §1

CYP1A2 = target: T3, CYP1A2 (Homo sapiens, UniProt P05177); assay: Cytochrome P450 inhibition; assay type: in vitro ADME; conditions: substrate phenacetin; any pre-incubation condition
T3 sequence (P05177 1-516): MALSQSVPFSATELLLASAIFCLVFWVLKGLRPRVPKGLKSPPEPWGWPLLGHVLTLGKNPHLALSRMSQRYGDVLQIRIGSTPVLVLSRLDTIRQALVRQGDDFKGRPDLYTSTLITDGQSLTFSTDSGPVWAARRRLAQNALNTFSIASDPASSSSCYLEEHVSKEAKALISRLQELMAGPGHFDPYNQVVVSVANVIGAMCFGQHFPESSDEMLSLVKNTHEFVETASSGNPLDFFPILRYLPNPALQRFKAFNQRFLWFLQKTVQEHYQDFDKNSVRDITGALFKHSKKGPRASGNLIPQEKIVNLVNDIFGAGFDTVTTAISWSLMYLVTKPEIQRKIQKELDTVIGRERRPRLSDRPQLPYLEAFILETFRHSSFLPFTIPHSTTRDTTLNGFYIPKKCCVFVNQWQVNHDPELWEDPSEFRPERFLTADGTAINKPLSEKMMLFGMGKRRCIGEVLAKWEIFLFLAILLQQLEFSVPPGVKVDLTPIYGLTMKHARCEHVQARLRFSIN
Outline: as §1

[3] = cited from earlier work; remark: listed apart in the source
CYP3A4 = CYP3A4 (Homo sapiens, UniProt P08684); assay: Cytochrome P450 inhibition; assay type: in vitro ADME
CYP3A4, sequence (P08684 whole entry): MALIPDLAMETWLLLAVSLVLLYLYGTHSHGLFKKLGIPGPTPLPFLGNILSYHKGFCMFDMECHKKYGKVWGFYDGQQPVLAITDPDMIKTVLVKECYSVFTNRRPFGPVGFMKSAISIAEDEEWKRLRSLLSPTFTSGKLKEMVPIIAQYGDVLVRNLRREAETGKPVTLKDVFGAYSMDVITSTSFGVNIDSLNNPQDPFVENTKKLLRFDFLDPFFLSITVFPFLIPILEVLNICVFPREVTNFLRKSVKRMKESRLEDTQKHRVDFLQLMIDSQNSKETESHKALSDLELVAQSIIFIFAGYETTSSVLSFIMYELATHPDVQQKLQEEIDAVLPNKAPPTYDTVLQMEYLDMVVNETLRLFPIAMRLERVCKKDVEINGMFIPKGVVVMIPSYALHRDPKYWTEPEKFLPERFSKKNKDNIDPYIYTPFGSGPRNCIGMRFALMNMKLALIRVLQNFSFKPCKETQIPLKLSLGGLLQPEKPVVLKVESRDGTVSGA
Outline: as §1

P-gp = P-gp (Homo sapiens, UniProt P08183); assay type: in vitro ADME
P-gp, sequence (P08183 whole entry): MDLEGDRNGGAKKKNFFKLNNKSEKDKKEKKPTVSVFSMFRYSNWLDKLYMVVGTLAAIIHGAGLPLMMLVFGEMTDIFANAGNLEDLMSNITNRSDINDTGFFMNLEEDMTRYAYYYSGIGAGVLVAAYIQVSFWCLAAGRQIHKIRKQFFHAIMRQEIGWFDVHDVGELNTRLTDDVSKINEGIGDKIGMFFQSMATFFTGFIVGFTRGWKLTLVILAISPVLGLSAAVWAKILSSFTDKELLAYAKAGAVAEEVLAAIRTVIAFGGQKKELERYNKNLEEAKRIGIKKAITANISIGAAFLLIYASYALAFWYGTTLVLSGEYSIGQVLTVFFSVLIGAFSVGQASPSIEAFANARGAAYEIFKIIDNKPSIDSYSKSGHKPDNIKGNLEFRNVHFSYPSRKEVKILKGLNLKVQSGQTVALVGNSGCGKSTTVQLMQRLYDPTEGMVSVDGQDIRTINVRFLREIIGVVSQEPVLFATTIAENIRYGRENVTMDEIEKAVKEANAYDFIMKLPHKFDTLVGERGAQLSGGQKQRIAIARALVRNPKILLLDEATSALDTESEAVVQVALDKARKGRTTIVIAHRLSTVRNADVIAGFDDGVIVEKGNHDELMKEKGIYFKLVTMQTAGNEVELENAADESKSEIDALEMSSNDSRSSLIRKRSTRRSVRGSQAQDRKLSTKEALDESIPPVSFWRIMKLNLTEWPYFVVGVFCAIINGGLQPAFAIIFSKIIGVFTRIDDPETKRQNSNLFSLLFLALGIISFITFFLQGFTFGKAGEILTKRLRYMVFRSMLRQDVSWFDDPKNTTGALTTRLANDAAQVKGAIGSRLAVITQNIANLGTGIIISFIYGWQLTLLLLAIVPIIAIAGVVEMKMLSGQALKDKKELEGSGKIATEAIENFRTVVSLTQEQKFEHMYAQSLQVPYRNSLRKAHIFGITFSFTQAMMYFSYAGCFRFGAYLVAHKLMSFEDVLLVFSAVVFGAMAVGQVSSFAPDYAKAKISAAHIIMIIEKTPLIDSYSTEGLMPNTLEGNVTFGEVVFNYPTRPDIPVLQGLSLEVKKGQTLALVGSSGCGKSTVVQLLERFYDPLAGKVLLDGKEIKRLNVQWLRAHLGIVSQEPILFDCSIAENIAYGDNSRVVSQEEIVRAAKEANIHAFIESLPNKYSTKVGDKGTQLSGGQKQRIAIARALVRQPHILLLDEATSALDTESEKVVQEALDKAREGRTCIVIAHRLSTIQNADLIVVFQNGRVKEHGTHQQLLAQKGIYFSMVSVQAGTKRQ
Outline: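 Bidirectional transport of loperamide was measured in a cell test system without and with a concentration range of the test compound; cyclosporin A was the control inhibitor. Papp = (dQ/dt)/(A×C0). Per replicate, A→B Papp was subtracted from B→A Papp to give net secretory flux. This was expressed as % of mean vehicle-control activity and fitted for IC50. Ki = IC50/(1+[S]×fu/Km), using loperamide Km 36.2.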

[4] = Clinical pharmacokinetics of treosulfan in plasma and urine; assay type: in vivo, human; conditions: for AUC / half-life: human, plasma, intravenous; for AUC: 14 g/m^2, AUC; for half-life: 14 g/m^2, apparent half‐life, median
CYP2C19 = CYP2C19 (Homo sapiens, UniProt P33261); assay: Cytochrome P450 inhibition; assay type: in vitro ADME
CYP2C19, sequence (P33261 whole entry): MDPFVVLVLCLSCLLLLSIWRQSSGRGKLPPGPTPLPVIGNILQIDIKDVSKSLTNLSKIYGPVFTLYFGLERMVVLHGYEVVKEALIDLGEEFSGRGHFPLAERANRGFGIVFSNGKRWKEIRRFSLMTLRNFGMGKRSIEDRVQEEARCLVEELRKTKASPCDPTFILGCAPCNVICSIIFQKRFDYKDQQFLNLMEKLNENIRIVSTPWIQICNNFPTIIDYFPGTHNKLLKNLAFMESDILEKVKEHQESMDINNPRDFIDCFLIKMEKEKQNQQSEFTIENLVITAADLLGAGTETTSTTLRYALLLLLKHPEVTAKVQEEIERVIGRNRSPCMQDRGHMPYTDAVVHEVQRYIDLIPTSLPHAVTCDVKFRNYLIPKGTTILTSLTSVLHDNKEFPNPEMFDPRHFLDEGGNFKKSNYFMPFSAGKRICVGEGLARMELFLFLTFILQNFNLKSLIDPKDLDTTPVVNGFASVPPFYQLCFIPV
Outline: as §1

CYP2C9 = CYP2C9 (Homo sapiens, UniProt P11712); assay: Cytochrome P450 inhibition; assay type: in vitro ADME; conditions: substrate diclofenac; any pre-incubation condition
CYP2C9, sequence (P11712 whole entry): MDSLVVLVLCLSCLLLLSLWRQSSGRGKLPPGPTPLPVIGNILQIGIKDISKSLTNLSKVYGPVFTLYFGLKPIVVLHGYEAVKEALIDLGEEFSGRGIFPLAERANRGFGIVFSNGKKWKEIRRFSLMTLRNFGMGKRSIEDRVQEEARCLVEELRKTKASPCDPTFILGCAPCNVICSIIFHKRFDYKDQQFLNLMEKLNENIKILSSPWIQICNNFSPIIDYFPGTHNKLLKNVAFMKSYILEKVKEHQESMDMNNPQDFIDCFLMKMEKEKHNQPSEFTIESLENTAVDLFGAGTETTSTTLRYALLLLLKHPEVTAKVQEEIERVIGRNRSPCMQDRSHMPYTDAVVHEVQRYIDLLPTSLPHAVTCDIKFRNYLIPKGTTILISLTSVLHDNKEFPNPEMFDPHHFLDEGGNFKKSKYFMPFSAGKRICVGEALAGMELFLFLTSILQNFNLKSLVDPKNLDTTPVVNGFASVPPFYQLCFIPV
Outline: as §1

In the case of `CS(=O)(=O)OC[C@H](O)[C@@H](O)COS(C)(=O)=O` [treosulfan, L‐threitol‐1,4‐bis‐methanesulfonate], the “inhibition of CYP2B6” value (CYP2B6) is given as “did not inhibit”, the “Log P O:W” value [1] is given as −1.58 and the “B:P (blood‐plasma ratio)” value [2] is given as 0.88. For the same compound, the “inhibition of CYP2C8” value (CYP2C8) was “did not inhibit”, the “inhibition of CYP2D6” value (CYP2D6) was “did not inhibit” and the “inhibition of CYP1A2” value (CYP1A2) was “did not inhibit”. For the same compound, the “GFR fraction, literature” value [3] was “Estimated (literature[20]: 0.41 ± 0.22)”, the IC50 (CYP3A4) was 1870 µM and the Ki (CYP3A4) was 1210 µM. The “inhibition of CYP3A4 using testosterone as the substrate” value (CYP3A4; 40 to 10 000 μM treosulfan, any pre-incubation condition) was “did not inhibit”, the Ki (P-gp) was 1770 µM and the IC50 (P-gp; human, in vitro cell test system (cell line not given), probe loperamide) was greater than 1000 µM. For the same compound, the AUC ([4]; day −4, patients) was 1450 µg·h/mL, the AUC ([4]; day −6, patients) was 1420 µg·h/mL and the half-life ([4]; day −4, patients) was 1.93 h. The half-life ([4]; day −6, patients) was 1.86 h, the “administered dose excreted in urine” value ([4]; patients) was “About 40%” and the “rate at which dose was excreted in urine” value ([4]; patients, CV% = 31.98%) was 130.38 mL/min. For the same compound, the IC50 (CYP2C19) was 972 µM, the Ki (CYP2C19) was 778 µM and the “inhibition of CYP2C9” value (CYP2C9) was “did not inhibit”.

From PMC9291915 (British Journal of Clinical Pharmacology, 2021)
